Assays:
[1] = system: U-937; assay: Antiproliferative activity against human U937 cells after 72 hrs by Celltiter-Glo assay; type: functional; settings: U-937, 72 h
In short: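 Cells seeded at 3000/well in 96-well plates, exposed to serially diluted compound for 72 h at 37 °C, 5% CO2. Viability read by CellTiter-Glo luminescence and normalized to DMSO control. GI50 derived from curve fit, mean of three independent measurements. Culture media: DMEM/10% FBS for adherent lines; IMDM for MV4-11 and MEC-1/2; RPMI 1640 for suspension lines and CHL.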

[2] = AUC (0 to infinity) in mouse at 3 mg/kg, iv by LC-MS/MS analysis; type: ADME, organism-based; set-up: dose 3 mg/kg, route intravenous, time infinity; settings: in vivo
In short: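 Non-compartmental PK. Male SD rats 190-210 g, mice and beagle dogs acclimatized one week, fasted 12 h with water, split into iv and po groups (mice 48, rats 6, dogs 6). iv 3/3/2 mg/kg (mice/rats/dogs); po 10/20/10 mg/kg; vehicle DMSO in 5% glucose water. Blood at 2 or 5 to 720 min; plasma protein-precipitated with methanol, caffeine internal standard, LC-MS/MS.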

[3] = system: Mus musculus; assay: Toxicity in nu/nu mouse xenografted with MV4-11 cells assessed as effect on body weight at 10 to 30 mg/kg, po administered via gavage for 21 days measured every day during compound dosing; type: organism-based; settings: in vivo, 504 h
[4] = target: NUAK family SNF1-like kinase 1 (Homo sapiens) (UniProt O60285); assay: Binding affinity to wild-type human partial length ARK5 (E25 to I332 residues) expressed in bacterial expression system assessed as remaining unbound target protein level at 1000 nM by Kinomescan method relative to control
In short: (§1)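 Profiled in a KINOMEscan binding panel with the inhibitor at a single concentration of 1 μM. Binding to each kinase was read out as percent of control, relative to a DMSO control. Strong binders were defined as those with a percent control value below 1.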

[5] = target: Tyrosine-protein kinase BTK (Homo sapiens) (UniProt Q06187); assay: Binding affinity to wild-type human full length BTK (M1 to S659 residues) expressed in mammalian expression system assessed as remaining unbound target protein level at 1000 nM by Kinomescan method relative to control
In short: (§2)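 Single-point competition binding screen across a panel of 468 kinases and mutants, with the inhibitor at 1 μM. Binding is read out as percent of a DMSO control, and targets below 1 percent control were classed as strong binders.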

[6] = target: Mitotic checkpoint serine/threonine-protein kinase BUB1 (Homo sapiens) (UniProt O43683); assay: Binding affinity to wild-type human partial length BUB1 (Q724 to K1085 residues) expressed in mammalian expression system assessed as remaining unbound target protein level at 1000 nM by Kinomescan method relative to control; in short: as §1
[7] = target: Dual specificity protein kinase CLK1 (Homo sapiens) (UniProt P49759); assay: Binding affinity to wild-type human full length CLK1 (M1 to I484 residues) expressed in bacterial expression system assessed as remaining unbound target protein level at 1000 nM by Kinomescan method relative to control
In short: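 KINOMEscan competitive binding profile at 1 μM inhibitor. Remaining target binding reported as percent of DMSO control.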

[8] = target: Ephrin type-B receptor 3 (Homo sapiens) (UniProt P54753); assay: Binding affinity to wild-type human partial length EPHB3 (Q599 to T928 residues) expressed in bacterial expression system assessed as remaining unbound target protein level at 1000 nM by Kinomescan method relative to control
[9] = target: G protein-coupled receptor kinase 4 (Homo sapiens) (UniProt P32298); assay: Binding affinity to wild-type human full length GRK4 (M1 to C578 residues) expressed in bacterial expression system assessed as remaining unbound target protein level at 1000 nM by Kinomescan method relative to control; in short: as §2
[10] = target: Tyrosine-protein kinase JAK1 (Homo sapiens) (UniProt P23458); assay: Binding affinity to wild-type human partial length JAK1 JH1 catalytic domain (V856 to K1154 residues) expressed in bacterial expression system assessed as remaining unbound target protein level at 1000 nM by Kinomescan method relative to control
In short: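 KINOMEscan binding panel of 468 kinases/mutants. Inhibitor was tested at a single concentration of 1 μM. Binding is reported as percent of control, defined relative to a DMSO control.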

[11] = system: Mast/stem cell growth factor receptor Kit (Homo sapiens), P10721 [A829P]; assay: Binding affinity to human partial length KIT A829P mutant (I571 to D952 residues) expressed in mammalian expression system assessed as remaining unbound target protein level at 1000 nM by Kinomescan method relative to control
In short: (§3)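 KINOMEscan competition-binding profiling across the panel of 468 kinases and mutants, with inhibitor tested at 1 μM. Binding is expressed as percent of control, with DMSO as the reference control.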

[12] = system: Mast/stem cell growth factor receptor Kit (Homo sapiens), P10721 [V559D,T670I]; assay: Binding affinity to human partial length KIT V559D/T670I double mutant (Y545 to D952 residues) expressed in bacterial expression system assessed as remaining unbound target protein level at 1000 nM by Kinomescan method relative to control; in short: as §3
[13] = target: Mitogen-activated protein kinase kinase kinase 15 (Homo sapiens) (UniProt Q6ZN16); assay: Binding affinity to wild-type human partial length MAP3K15 (T625 to L932 residues) expressed in mammalian expression system assessed as remaining unbound target protein level at 1000 nM by Kinomescan method relative to control
[14] = target: Muscle, skeletal receptor tyrosine-protein kinase (Homo sapiens) (UniProt O15146); assay: Binding affinity to wild-type human partial length MUSK (M553 to V869 residues) expressed in bacterial expression system assessed as remaining unbound target protein level at 1000 nM by Kinomescan method relative to control
[15] = target: Serine/threonine-protein kinase Nek9 (Homo sapiens) (UniProt Q8TD19); assay: Binding affinity to wild-type human partial length NEK9 (P32 to R328 residues) expressed in bacterial expression system assessed as remaining unbound target protein level at 1000 nM by Kinomescan method relative to control
[16] = target: Serine/threonine-protein kinase Sgk2 (Homo sapiens) (UniProt Q9HBY8); assay: Binding affinity to wild-type human partial length SGK2 (L54 to C427 residues) expressed in mammalian expression system assessed as remaining unbound target protein level at 1000 nM by Kinomescan method relative to control
[17] = target: Serine/threonine-protein kinase SIK1 (Homo sapiens) (UniProt P57059); assay: Binding affinity to wild-type human partial length SIK (M1 to Y304 residues) expressed in bacterial expression system assessed as remaining unbound target protein level at 1000 nM by Kinomescan method relative to control
[18] = organism: Homo sapiens; assay: Selectivity ratio of IC50 for recombinant full length His/GST-tagged human CDK5/p25 to IC50 for recombinant full length His-tagged human CDK9/CyclinT1
[19] = system: Mitogen-activated protein kinase kinase kinase 12 (DLK); assay: Binding affinity to wild-type human full length DLK (M1 to P859 residues) expressed in mammalian expression system assessed as remaining unbound target protein level at 1000 nM by Kinomescan method relative to control

Sequence of Ephrin type-B receptor 3 (Homo sapiens) (P54753 whole entry, the tested form may be a part): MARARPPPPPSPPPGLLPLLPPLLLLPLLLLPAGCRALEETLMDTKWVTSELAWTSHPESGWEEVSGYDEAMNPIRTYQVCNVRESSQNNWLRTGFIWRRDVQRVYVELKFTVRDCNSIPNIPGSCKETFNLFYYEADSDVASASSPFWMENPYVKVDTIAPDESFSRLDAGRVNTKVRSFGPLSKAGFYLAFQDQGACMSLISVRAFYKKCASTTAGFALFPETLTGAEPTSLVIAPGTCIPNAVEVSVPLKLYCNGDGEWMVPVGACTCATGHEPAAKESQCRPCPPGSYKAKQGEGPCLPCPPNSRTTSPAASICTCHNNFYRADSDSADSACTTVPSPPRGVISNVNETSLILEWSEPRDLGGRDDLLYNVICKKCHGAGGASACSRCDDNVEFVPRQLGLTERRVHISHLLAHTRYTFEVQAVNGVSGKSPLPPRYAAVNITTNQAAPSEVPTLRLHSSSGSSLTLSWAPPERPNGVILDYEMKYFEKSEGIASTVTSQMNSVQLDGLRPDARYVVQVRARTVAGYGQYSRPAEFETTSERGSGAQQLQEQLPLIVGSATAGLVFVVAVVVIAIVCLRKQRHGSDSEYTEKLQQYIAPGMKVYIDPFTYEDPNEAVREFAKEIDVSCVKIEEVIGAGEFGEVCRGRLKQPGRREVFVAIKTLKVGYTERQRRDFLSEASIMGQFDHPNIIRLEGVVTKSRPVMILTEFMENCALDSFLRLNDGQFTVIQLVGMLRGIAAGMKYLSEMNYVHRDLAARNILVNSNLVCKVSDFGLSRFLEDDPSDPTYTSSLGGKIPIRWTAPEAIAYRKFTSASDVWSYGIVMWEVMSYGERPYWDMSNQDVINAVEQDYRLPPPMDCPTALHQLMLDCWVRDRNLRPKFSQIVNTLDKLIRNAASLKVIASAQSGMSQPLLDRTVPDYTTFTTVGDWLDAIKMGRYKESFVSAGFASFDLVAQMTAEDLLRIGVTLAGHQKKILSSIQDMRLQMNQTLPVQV
Sequence of Serine/threonine-protein kinase Sgk2 (Homo sapiens) (Q9HBY8 whole entry, the tested form may be a part): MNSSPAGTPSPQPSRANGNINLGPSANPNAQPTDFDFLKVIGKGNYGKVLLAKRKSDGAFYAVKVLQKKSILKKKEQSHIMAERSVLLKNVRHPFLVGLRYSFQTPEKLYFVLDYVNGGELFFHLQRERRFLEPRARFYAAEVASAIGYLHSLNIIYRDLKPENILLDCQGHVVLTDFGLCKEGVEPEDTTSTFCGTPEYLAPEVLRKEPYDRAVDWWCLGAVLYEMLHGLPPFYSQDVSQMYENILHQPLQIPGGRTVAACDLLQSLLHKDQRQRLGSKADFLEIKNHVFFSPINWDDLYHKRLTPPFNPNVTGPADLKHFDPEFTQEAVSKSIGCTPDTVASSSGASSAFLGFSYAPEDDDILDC
Sequence of Muscle, skeletal receptor tyrosine-protein kinase (Homo sapiens) (O15146 whole entry, the tested form may be a part): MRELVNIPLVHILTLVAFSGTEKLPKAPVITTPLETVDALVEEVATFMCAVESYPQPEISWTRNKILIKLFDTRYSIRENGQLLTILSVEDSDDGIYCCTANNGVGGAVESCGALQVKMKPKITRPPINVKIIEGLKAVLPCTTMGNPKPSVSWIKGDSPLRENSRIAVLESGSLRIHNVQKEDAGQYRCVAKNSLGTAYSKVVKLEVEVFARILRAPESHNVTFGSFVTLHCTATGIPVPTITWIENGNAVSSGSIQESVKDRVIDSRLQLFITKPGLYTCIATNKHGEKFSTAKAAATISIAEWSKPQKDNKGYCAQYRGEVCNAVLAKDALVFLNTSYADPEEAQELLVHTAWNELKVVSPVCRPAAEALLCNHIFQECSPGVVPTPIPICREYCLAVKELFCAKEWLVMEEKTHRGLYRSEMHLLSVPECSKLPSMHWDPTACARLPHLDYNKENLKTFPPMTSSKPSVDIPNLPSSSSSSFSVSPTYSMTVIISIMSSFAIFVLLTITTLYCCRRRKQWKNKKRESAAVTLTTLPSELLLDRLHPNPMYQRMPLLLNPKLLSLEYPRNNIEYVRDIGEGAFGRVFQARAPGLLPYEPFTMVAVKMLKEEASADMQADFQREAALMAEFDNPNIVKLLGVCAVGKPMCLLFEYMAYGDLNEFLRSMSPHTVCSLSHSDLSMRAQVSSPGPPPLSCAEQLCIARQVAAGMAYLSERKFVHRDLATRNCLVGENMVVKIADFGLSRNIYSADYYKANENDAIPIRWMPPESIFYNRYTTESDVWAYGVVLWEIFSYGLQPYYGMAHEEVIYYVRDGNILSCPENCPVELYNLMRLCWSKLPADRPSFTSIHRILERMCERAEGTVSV
Sequence of Mitogen-activated protein kinase kinase kinase 15 (Homo sapiens) (Q6ZN16 whole entry, the tested form may be a part): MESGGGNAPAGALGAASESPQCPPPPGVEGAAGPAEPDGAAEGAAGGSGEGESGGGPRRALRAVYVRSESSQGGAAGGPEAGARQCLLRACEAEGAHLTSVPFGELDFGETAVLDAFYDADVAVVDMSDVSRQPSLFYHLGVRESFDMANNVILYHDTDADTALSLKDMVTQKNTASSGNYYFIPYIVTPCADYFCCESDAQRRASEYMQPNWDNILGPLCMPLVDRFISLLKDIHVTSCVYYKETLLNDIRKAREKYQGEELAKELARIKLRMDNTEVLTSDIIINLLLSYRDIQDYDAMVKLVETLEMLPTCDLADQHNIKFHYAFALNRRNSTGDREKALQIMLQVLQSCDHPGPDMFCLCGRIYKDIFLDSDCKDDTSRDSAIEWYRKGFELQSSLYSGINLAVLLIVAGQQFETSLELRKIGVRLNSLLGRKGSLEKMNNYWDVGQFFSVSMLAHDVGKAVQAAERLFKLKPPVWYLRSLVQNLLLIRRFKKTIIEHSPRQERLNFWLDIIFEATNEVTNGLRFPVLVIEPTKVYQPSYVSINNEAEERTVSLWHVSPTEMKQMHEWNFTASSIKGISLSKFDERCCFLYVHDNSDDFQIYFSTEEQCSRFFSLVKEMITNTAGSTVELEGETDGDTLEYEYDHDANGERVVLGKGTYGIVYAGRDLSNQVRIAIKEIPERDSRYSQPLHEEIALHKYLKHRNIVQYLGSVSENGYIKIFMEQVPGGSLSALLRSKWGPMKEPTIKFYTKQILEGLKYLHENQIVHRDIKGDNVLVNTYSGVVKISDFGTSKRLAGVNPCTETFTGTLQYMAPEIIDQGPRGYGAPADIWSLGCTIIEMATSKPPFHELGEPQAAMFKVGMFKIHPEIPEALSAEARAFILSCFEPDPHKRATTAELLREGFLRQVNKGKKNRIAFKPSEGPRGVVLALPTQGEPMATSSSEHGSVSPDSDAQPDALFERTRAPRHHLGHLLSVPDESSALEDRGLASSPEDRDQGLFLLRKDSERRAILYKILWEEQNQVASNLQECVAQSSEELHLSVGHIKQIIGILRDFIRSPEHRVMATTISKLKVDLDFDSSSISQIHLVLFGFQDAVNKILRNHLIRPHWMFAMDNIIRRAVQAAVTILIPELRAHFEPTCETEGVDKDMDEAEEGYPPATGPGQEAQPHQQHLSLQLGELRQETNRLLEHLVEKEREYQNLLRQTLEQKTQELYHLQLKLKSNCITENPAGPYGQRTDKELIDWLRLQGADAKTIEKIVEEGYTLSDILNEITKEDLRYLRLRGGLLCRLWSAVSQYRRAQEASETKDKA
Sequence of Mast/stem cell growth factor receptor Kit (Homo sapiens), P10721 [A829P] (P10721 whole entry A829P, the tested form may be a part): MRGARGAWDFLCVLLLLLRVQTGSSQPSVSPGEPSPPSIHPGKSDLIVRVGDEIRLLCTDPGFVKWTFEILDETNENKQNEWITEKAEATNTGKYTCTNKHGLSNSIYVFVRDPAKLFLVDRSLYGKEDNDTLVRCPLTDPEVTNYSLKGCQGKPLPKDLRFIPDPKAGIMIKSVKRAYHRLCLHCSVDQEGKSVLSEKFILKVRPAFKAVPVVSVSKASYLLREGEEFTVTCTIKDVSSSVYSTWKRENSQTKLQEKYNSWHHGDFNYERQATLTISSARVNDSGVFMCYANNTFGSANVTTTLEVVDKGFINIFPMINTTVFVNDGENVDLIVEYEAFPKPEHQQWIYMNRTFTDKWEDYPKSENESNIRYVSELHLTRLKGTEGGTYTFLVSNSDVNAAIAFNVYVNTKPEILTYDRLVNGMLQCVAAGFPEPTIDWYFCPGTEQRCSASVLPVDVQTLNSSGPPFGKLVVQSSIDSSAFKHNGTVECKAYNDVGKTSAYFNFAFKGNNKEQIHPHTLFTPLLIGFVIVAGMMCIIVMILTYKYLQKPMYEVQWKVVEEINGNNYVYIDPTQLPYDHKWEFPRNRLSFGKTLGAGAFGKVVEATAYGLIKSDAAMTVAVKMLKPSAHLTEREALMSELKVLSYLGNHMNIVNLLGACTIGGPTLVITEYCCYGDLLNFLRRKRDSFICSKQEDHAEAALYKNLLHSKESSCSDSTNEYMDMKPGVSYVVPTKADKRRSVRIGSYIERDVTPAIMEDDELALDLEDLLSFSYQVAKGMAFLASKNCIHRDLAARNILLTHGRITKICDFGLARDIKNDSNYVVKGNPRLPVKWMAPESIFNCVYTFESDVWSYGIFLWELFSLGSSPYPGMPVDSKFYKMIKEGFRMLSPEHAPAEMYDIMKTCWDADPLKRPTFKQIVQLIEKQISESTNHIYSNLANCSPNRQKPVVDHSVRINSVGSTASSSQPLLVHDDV
Sequence of G protein-coupled receptor kinase 4 (Homo sapiens) (P32298 whole entry, looked up, the tested form may be a part): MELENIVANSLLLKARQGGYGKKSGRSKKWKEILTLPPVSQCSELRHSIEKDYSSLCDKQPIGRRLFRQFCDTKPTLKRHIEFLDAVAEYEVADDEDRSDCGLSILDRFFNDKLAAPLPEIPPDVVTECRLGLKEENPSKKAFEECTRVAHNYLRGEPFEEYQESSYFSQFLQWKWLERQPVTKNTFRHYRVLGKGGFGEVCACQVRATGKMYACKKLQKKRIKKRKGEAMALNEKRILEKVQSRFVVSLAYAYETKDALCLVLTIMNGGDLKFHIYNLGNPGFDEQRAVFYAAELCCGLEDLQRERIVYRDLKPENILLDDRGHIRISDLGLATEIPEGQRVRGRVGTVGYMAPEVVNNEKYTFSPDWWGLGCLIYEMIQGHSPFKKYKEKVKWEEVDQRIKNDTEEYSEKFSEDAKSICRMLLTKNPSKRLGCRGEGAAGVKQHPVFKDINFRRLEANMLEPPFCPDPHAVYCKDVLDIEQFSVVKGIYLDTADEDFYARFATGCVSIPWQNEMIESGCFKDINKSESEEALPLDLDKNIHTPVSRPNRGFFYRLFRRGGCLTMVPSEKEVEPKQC

In the case of `COCCN[C@H]1CC[C@H](Nc2cc(-c3csc(NCC4(C#N)CCOCC4)n3)c(Cl)cn2)CC1`, the GI50 [1] is reported as 2 nM, the AUC(0-inf) [2] is reported as 408 ng·h/mL and the Activity [3] is reported as “Non-Toxic”. It also gave an Activity [4] of 100%, an Activity [5] of 100% and an Activity [6] of 96%. For the same compound, the Activity [7] was 18%, the Activity [8] was 100% and the Activity [9] was 96%. It also gave an Activity [10] of 99%, an Activity [11] of 88% and an Activity [12] of 89%. It also gave an Activity [13] of 84%, an Activity [14] of 100% and an Activity [15] of 89%. For the same compound, the Activity [16] was 89%, the Activity [17] was 93% and the Ratio IC50 [18] was over 1000. The Activity [19] was 100%.
